Here are results for 13 molecules from ChEMBL document CHEMBL1145081, “Effects of the substitution of Phe4 in the opioid peptide [D-Ala8]dynorphin A-(1-11)NH2” (J Med Chem, 2003).

Molecules are shown by their SMILES. Some results are limits rather than exact numbers.

A word on the Ki: it is the dissociation constant of the complex between target and ligand, obtained from inhibition or displacement. A lower Ki goes with tighter binding. What is called EC50 is the concentration needed to bring the measured effect to its halfway point.

For one experiment, the target named is Mu-type opioid receptor (Rattus norvegicus, UniProt P33535). Description: Binding affinity towards rat Opioid receptor mu 1 expressed in CHO cells of chinese hamster ovary was determined using [3H]DAMGO. In kind it is cell-based. The method in brief: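 [3H]DAMGO displacement on cloned rat μ-opioid receptors stably expressed in CHO cells. Nonspecific binding defined with 10 μM unlabeled DAMGO. Peptidase inhibitors (10 μM bestatin, 30 μM captopril, 50 μM L-leucyl-L-leucine) and 3 mM Mg2+ included. Mean ± SEM, at least three separate assays.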

The target in experiment [1] is T1, Kappa-type opioid receptor (Rattus norvegicus, UniProt P34975). In words: Binding affinity towards rat Opioid receptor kappa 1 expressed in CHO cells of chinese hamster ovary was determined using [3H]diprenorphine as radioligand. The class given is cell-based. The procedure, abridged: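 Cloned rat κ-opioid receptors stably expressed in CHO cells; affinity from competitive inhibition of [3H]diprenorphine binding. Nonspecific binding defined with 10 μM unlabeled Dyn A-(1-13)NH2. Assay buffer held 10 μM bestatin, 30 μM captopril, 50 μM L-leucyl-L-leucine and 3 mM Mg2+. Mean ± SEM, at least three separate assays.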

Experiment [2] concerns the target T1, Kappa-type opioid receptor. In words: Inhibition of Forskolin-Stimulated Adenylyl Cyclase in CHO cells expressing Opioid receptor kappa 1. In kind it is functional, cell-based. The method in brief: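 CHO cells stably expressing cloned rat κ-opioid receptors. Cultures incubated 40 min at 37° with 50 μM forskolin and varying peptide concentrations. Present: 50 μM RO20-1724 (phosphodiesterase inhibitor), plus 10 μM bestatin, 30 μM captopril and 50 μM L-leucyl-L-leucine. [3H]cyclic AMP counted, with [14C]cyclic AMP added for recovery correction. Mean ± SEM, generally n ≥ 3, some n = 2.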

Experiment [3] concerns the target T2, Delta-type opioid receptor (Mus musculus, UniProt P32300). In words: Binding affinity towards mouse Opioid receptor delta 1 expressed in CHO cells of chinese hamster ovary was determined using [3H]-[…] as radioligand. In kind it is cell-based. The procedure, abridged:
(§1)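 Competition binding against [3H]DPDPE on cloned mouse δ-opioid receptors stably expressed in CHO cells. Nonspecific binding defined with 10 μM unlabeled DPDPE. Peptidase inhibitors present (10 μM bestatin, 30 μM captopril, 50 μM L-leucyl-L-leucine) plus 3 mM Mg2+. Mean ± SEM from at least three separate assays.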

In experiment [4] the target is Kappa-type opioid receptor (Rattus norvegicus) (UniProt P34975). In words: Inhibition of Forskolin-Stimulated Adenylyl Cyclase in CHO cells expressing Opioid receptor kappa 1 at 10 uM relative to 100 nM Dyn A-(1-13)NH(2). In kind it is functional, cell-based. The procedure, abridged: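 Same κ-CHO forskolin (50 μM, 40 min, 37°) cyclic AMP assay, with phosphodiesterase and peptidase inhibitors. Maximal percent inhibition by peptide at 10 μM, expressed relative to the inhibition given by 100 nM Dyn A-(1-13)NH2. Cyclic AMP counts corrected for recovery using a [14C]cyclic AMP tracer.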

Experiment [5] deals with T2, Delta-type opioid receptor. In words: Binding affinity towards mouse Opioid receptor delta 1 expressed in CHO cells of chinese hamster ovary was determined using [3H][…] as radioligand. In kind it is cell-based. The method in brief:
as §1

Experiment [6] concerns the target T3, Opioid receptors; mu/kappa/delta (Homo sapiens) (UniProt P41145+P41143+P35372). In words: Selectivity for kappa/Mu/Delta receptors was determined; 1/14/>377. The class given is protein assay.
Experiment [7] addresses T3, Opioid receptors; mu/kappa/delta (Homo sapiens). Description: Selectivity for kappa/Mu/Delta receptors was determined 1/1.7/90. The class given is protein assay.
The target is the same in experiment [8]. In words: Selectivity for kappa/Mu/Delta receptors was determined; 1/44/765. The class given is protein assay.

T3 sequence (P35372 whole entry, looked up): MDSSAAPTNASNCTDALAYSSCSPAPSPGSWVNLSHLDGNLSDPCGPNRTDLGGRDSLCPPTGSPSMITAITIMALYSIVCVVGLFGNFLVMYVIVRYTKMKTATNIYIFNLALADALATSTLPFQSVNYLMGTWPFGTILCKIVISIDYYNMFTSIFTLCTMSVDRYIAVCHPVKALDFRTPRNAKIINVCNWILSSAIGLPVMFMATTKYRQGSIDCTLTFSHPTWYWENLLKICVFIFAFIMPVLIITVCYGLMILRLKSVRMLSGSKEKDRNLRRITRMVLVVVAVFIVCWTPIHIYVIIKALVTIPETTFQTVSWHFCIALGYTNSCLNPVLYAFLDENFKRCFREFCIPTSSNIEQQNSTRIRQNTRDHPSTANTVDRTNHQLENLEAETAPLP
T3 sequence (P41143 whole entry, looked up): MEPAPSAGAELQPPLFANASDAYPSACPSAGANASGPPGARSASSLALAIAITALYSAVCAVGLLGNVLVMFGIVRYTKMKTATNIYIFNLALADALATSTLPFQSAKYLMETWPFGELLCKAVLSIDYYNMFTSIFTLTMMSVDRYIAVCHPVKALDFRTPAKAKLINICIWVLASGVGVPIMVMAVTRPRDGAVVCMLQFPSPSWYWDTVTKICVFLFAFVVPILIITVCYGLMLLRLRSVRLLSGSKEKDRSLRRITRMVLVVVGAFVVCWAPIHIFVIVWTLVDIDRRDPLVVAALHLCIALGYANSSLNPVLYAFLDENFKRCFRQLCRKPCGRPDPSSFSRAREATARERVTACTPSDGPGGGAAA
T3 sequence (P41145 whole entry, looked up): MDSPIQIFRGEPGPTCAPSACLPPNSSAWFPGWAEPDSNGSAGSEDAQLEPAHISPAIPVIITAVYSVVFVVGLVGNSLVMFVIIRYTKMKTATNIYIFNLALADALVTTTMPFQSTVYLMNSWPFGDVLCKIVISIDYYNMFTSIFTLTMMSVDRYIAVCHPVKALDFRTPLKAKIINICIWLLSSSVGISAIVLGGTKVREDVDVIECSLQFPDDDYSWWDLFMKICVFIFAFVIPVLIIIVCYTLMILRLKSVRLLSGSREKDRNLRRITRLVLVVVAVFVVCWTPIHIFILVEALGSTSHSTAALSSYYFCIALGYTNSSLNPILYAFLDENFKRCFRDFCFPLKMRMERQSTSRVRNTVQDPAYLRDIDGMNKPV
Mu-type opioid receptor, sequence (P33535 whole entry): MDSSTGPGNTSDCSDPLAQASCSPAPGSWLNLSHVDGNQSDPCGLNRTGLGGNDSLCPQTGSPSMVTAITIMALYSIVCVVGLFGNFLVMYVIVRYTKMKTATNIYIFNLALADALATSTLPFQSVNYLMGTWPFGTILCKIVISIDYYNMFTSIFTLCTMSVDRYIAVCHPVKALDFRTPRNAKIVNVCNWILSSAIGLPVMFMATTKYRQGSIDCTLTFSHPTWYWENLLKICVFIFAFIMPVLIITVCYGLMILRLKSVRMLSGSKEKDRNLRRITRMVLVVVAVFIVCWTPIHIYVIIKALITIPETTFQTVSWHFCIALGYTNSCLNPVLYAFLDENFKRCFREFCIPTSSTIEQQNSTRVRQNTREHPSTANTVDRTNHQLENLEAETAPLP
Kappa-type opioid receptor (Rattus norvegicus), sequence (P34975 whole entry): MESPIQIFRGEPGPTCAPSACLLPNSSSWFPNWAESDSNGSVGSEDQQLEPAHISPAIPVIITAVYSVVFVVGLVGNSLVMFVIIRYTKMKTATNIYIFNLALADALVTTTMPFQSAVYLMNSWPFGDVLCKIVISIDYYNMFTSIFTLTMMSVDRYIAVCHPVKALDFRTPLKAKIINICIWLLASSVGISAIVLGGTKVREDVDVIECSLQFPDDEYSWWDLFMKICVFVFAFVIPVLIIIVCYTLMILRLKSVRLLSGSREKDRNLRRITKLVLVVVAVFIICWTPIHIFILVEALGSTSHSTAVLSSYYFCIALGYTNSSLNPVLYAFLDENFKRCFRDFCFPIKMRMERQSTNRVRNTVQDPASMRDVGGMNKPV
T1 sequence (P34975 whole entry): as above
T2 sequence (P32300 whole entry): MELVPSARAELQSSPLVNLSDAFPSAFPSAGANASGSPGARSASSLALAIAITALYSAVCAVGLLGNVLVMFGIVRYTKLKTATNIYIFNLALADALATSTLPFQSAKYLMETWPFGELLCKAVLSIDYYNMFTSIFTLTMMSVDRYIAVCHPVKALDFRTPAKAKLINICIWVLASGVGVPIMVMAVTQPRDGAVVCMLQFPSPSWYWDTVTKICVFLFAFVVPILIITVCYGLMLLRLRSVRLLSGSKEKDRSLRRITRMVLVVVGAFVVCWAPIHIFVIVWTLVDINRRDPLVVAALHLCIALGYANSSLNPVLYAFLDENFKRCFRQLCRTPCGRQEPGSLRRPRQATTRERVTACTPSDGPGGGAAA

As for `CC(C)C[C@H](NC(=O)[C@@H]1Cc2ccccc2CN1C(=O)CNC(=O)CNC(=O)[C@@H](N)Cc1ccc(O)cc1)C(=O)N[C@@H](CCCNC(=N)N)C(=O)N[C@@H](CCCNC(=N)N)C(=O)N[C@H](C)C(=O)N[C@@H](CCCNC(=N)N)C(=O)N1CCC[C@H]1C(=O)N[C@@H](CCCCN)C(N)=O`, the results for the inhibition constant Ki (on Mu-type opioid receptor; in experiment [1]; in [3]) were 0.206 µM, 0.00469 µM and 3.59 µM, respectively. In [2], the EC50 is 0.0294 µM.

`CC(C)C[C@H](NC(=O)[C@@H](CCc1ccccc1)NC(=O)CNC(=O)CNC(=O)[C@@H](N)Cc1ccc(O)cc1)C(=O)N[C@@H](CCCN=C(N)N)C(=O)N[C@@H](CCCN=C(N)N)C(=O)N[C@H](C)C(=O)N[C@@H](CCCN=C(N)N)C(=O)N1CCC[C@H]1C(=O)N[C@@H](CCCCN)C(N)=O`: the Ki was 0.0137 µM at Mu-type opioid receptor (cho), 0.00066 µM in experiment [1] and 0.19 µM in experiment [3] (cho). In [2] (cho), the EC50 is 0.0052 µM. The same molecule came in with a Max response in [4] of 95%.

With `CC(C)C[C@H](NC(=O)[C@]1(NC(=O)CNC(=O)CNC(=O)[C@@H](N)Cc2ccc(O)cc2)CCc2ccccc2C1)C(=O)N[C@@H](CCCNC(=N)N)C(=O)N[C@@H](CCCNC(=N)N)C(=O)N[C@H](C)C(=O)N[C@@H](CCCNC(=N)N)C(=O)N1CCC[C@H]1C(=O)N[C@@H](CCCCN)C(N)=O`, the Ki on Mu-type opioid receptor was 0.0883 µM; in [1], 0.00954 µM; in experiment [3] it was above 10 µM. In addition, the EC50 in experiment [2] is 0.573 µM.

In the case of `CC(C)C[C@H](NC(=O)[C@H](Cc1ccccc1)N(C)C(=O)CNC(=O)CNC(=O)[C@@H](N)Cc1ccc(O)cc1)C(=O)N[C@@H](CCCN=C(N)N)C(=O)N[C@@H](CCCN=C(N)N)C(=O)N[C@H](C)C(=O)N[C@@H](CCCN=C(N)N)C(=O)N1CCC[C@H]1C(=O)N[C@@H](CCCCN)C(N)=O`, the figures for the Ki (on Mu-type opioid receptor (cho); in experiment [1] (cho); in experiment [3] (cho)) were 0.00103 µM, 0.00062 µM and 0.0561 µM, respectively. Further, in experiment [2] (cho), the EC50 stood at 0.00356 µM.

As to `CC(C)C[C@H](NC(=O)[C@H](Cc1ccccc1)NC(=O)CNC(=O)CNC(=O)[C@@H](N)Cc1ccc(O)cc1)C(=O)N[C@@H](CCCN=C(N)N)C(=O)N[C@@H](CCCN=C(N)N)C(=O)N[C@H](C)C(=O)N[C@@H](CCCN=C(N)N)C(=O)N1CCC[C@H]1C(=O)N[C@@H](CCCCN)C(N)=O`, the Ki was 0.123 µM at Mu-type opioid receptor, 0.00891 µM in experiment [1] and above 10 µM in experiment [5]. In experiment [2], the EC50 worked out at 0.515 µM. The Max response in experiment [4] was determined as 73%.

Turning to `CC(C)C[C@H](NC(=O)C1(NC(=O)CNC(=O)CNC(=O)[C@@H](N)Cc2ccc(O)cc2)Cc2ccccc2C1)C(=O)N[C@@H](CCCN=C(N)N)C(=O)N[C@@H](CCCN=C(N)N)C(=O)N[C@H](C)C(=O)N[C@@H](CCCN=C(N)N)C(=O)N1CCC[C@H]1C(=O)N[C@@H](CCCCN)C(N)=O`, the Ki on Mu-type opioid receptor was 0.364 µM; in experiment [1], 0.0265 µM; in experiment [3] it was above 10 µM. In addition, the Ki ratio entry in experiment [6] is recorded as “kappa/mu/delta”. In addition, the Max response in experiment [4] amounted to 39%.

With `CC(C)C[C@H](NC(=O)[C@@H](Cc1ccccc1)NC(=O)CNC(=O)CNC(=O)[C@@H](N)Cc1ccc(O)cc1)C(=O)N[C@@H](CCCN=C(N)N)C(=O)N[C@@H](CCCN=C(N)N)C(=O)N[C@H](C)C(=O)N[C@@H](CCCN=C(N)N)C(=O)N1CCC[C@H]1C(=O)N[C@@H](CCCCN)C(N)=O`, the Ki on Mu-type opioid receptor (cho) stood at 0.0042 µM; in experiment [1] (cho) it was 0.00011 µM; in [3] (cho) it was 0.00657 µM. In [2] (cho), the EC50 was determined as 0.00124 µM. In experiment [4], this molecule displayed a Max response of 100%.

As to `CC(C)C[C@H](NC(=O)[C@@H](Cc1ccccc1)N(C)C(=O)CNC(=O)CNC(=O)[C@@H](N)Cc1ccc(O)cc1)C(=O)N[C@@H](CCCN=C(N)N)C(=O)N[C@@H](CCCN=C(N)N)C(=O)N[C@H](C)C(=O)N[C@@H](CCCN=C(N)N)C(=O)N1CCC[C@H]1C(=O)N[C@@H](CCCCN)C(N)=O`, in experiment [7], the Ki ratio result is given as “kappa/mu/delta”. The molecule further had a Max response in experiment [4] of 99%.

As to `CC(C)C[C@H](NC(=O)[C@@]1(NC(=O)CNC(=O)CNC(=O)[C@@H](N)Cc2ccc(O)cc2)CCc2ccccc2C1)C(=O)N[C@@H](CCCN=C(N)N)C(=O)N[C@@H](CCCN=C(N)N)C(=O)N[C@H](C)C(=O)N[C@@H](CCCN=C(N)N)C(=O)N1CCC[C@H]1C(=O)N[C@@H](CCCCN)C(N)=O`, the inhibition constant Ki at Mu-type opioid receptor is 0.0329 µM; in [1] it was 0.00089 µM; in experiment [3] it was above 10 µM. The molecule further had an EC50 in experiment [2] of 0.0724 µM. The molecule further returned a Max response in experiment [4] of 96%.

On to `CC(C)C[C@H](NC(=O)[C@@H]1Cc2ccccc2CN1C(=O)CNC(=O)CNC(=O)[C@@H](N)Cc1ccc(O)cc1)C(=O)N[C@@H](CCCN=C(N)N)C(=O)N[C@@H](CCCN=C(N)N)C(=O)N[C@H](C)C(=O)N[C@@H](CCCN=C(N)N)C(=O)N1CCC[C@H]1C(=O)N[C@@H](CCCCN)C(N)=O`, for which, in experiment [8], the Ki ratio result is on record as “kappa/mu/delta”. Further, in experiment [4], the Max response was determined as 91%.

The molecule `CC(C)C[C@H](NC(=O)[C@]1(NC(=O)CNC(=O)CNC(=O)[C@@H](N)Cc2ccc(O)cc2)CCc2ccccc2C1)C(=O)N[C@@H](CCCN=C(N)N)C(=O)N[C@@H](CCCN=C(N)N)C(=O)N[C@H](C)C(=O)N[C@@H](CCCN=C(N)N)C(=O)N1CCC[C@H]1C(=O)N[C@@H](CCCCN)C(N)=O` came in with a Max response in experiment [4] of 74%.

Turning to `CC(C)C[C@H](NC(=O)[C@@](C)(Cc1ccccc1)NC(=O)CNC(=O)CNC(=O)[C@@H](N)Cc1ccc(O)cc1)C(=O)N[C@@H](CCCN=C(N)N)C(=O)N[C@@H](CCCN=C(N)N)C(=O)N[C@H](C)C(=O)N[C@@H](CCCN=C(N)N)C(=O)N1CCC[C@H]1C(=O)N[C@@H](CCCCN)C(N)=O`, the Ki was 0.00324 µM on Mu-type opioid receptor (cho), 0.0032 µM in experiment [1] (cho) and 0.157 µM in experiment [3] (cho). In experiment [2] (cho), this molecule returned an EC50 of 0.0365 µM. The same molecule displayed a Max response in experiment [4] of 100%.

As to `CC(C)C[C@H](NC(=O)[C@H](CCc1ccccc1)NC(=O)CNC(=O)CNC(=O)[C@@H](N)Cc1ccc(O)cc1)C(=O)N[C@@H](CCCN=C(N)N)C(=O)N[C@@H](CCCN=C(N)N)C(=O)N[C@H](C)C(=O)N[C@@H](CCCN=C(N)N)C(=O)N1CCC[C@H]1C(=O)N[C@@H](CCCCN)C(N)=O`, the Ki at Mu-type opioid receptor worked out at 0.047 µM; in [1], 0.00173 µM; in [3], 5.57 µM. Moreover, the EC50 in [2] was determined as 0.0469 µM. In experiment [4], the Max response worked out at 100%.
